Screens deposited in PubChem BioAssay by several laboratories.
Shown are actives, neighbours in structure and some others; about 2.1% of the full set was active somewhere.
PKA-R2B activ: activators of human PKA-R2B complex. P22694+P31323. PKA-R2B holoenzyme dissociation, Cy5-IP20 fluorescence polarization; R2B truncated from residue 108, S112A mutant; 0% DMSO only, 100% 113 µM cGMP. activation, % at 11.4 µM. actives 0.079% (n = 340,000). AID 504700;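 active = activation above a cutoff set at the mean over all compounds plus 3 SD, cut at about 18% in these data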;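 note: higher means more holoenzyme dissociation and a rise in polarization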
CDK5 inh: inhibitors of human CDK5/p35 kinase; Q00535+Q15078; Recombinant CDK5/p35, ADP-Glo luminescence, 60 min; inhibition, % at 10 µM; actives 0.01% (n = 330,000);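 active = highest replicate inhibition of at least 50% and at least 75% of replicates reaching 50%; inconclusive = only one of the two criteria met; inactive = both criteria failed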
PKA-R1A activ: activates the PKA-R1A holoenzyme complex. PKA-R1A dissociation, Cy5-IP20 fluorescence polarization; scaled: DMSO 0%, 113 µM cGMP 100%. actives 0.083% (n = 340,000). activation, % at 11.4 µM. P00514+P68181;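 active = percent activation above the mean of all tested compounds plus 3 SD, cut at about 19% in these data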;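 note: higher means more PKAc released from R1A so a rise in polarization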
SR-BI DiI-HDL act: activators of SR-BI mediated HDL lipid uptake. CHO ldlA[mSR-BI] cells, DiI-HDL uptake fluorescence, 3 h; 100 = double the neutral-control signal. activation, % at 12.5 µM. actives 0.096% (n = 320,000). AID 504775;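 active = mean replicate activation of at least 60% and every replicate at or above 60%; inconclusive = mean or all-replicate condition met, but not both; inactive = mean below 60% and not all replicates reaching 60%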
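system = CHO ldlA[mSR-BI] cells, LDL receptor-null, SR-BI overexpressing | medium = Ham's F12 with 0.5% BSA, HEPES 25 mM, pH 7.4 | probe or stimulus = DiI-HDL 10 µg/mL | compound dosing = single-point compound dose | incubation = compound exposure 3 h, 37 °C | technique = DiI fluorescence, bottom read | read-out = cell-associated DiI fluorescence as measure of HDL uptake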
SR-BI DiI inh: blocks mouse SR-BI lipid uptake from DiI-HDL; AID 488896; inhibition, % at 12.5 µM; actives 0.96% (n = 320,000); ldlA[mSR-BI] CHO cells, DiI-HDL uptake fluorescence, 3 h;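 active = mean replicate inhibition of at least 70% and a set share of replicates each scoring 70 or more; inconclusive = meets just one of the two criteria; inactive = fails both criteria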
dFosB act-1: mouse delta FosB homodimer activation; purified delta FosB, TAMRA-CDK5 oligo fluorescence polarization; percent of positive-control signal above neutral wells; actives 0.99% (n = 340,000); activation, % at 25 µM; P13346; AID 493131;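 active = mean activation above about 17%, with every replicate also reaching it, limit read from the data, passing the limit was not always enough; inconclusive = only one of the two conditions met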
Target sequence (P13346 whole entry, looked up): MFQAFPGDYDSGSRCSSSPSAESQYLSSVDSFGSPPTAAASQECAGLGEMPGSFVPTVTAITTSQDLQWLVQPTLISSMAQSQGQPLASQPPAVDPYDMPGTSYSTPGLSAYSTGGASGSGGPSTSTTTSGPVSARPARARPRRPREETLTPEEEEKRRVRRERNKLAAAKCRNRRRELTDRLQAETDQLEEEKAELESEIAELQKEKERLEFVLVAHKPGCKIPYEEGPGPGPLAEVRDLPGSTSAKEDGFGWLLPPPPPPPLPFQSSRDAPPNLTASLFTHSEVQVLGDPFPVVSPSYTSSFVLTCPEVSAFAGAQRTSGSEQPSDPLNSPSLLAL
dFosB act-2: activators of mouse delta FosB homodimer DNA binding. shares compounds with dFosB act-1. purified delta FosB, TAMRA-CDK5 oligo fluorescence polarization; normalised: neutral wells 0, positive control 100. activation, % at 24.9 µM. 2,400 tested, under 10 active. AID 588690;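 active = highest replicate activation at or above 34% and every replicate reaching that threshold; inconclusive = meets only one of the two criteria; inactive = meets neither criterion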;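 note: higher polarization means more probe DNA bound by delta FosB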
Large screens that a line does not name were inactive (follow-up assays come after a bar, where shown).

CCCn1c(N)c(C(=O)CSc2n[nH]c(-c3ccc(C)cc3)n2)c(=O)[nH]c1=O	dFosB act-1 27.7 | dFosB act-2 inactive
COc1ccc([N+](=O)[O-])cc1NC(=O)COC(=O)c1ccc(O)cc1	dFosB act-1 52.7 | dFosB act-2 inactive
Cc1c(C(=O)N/N=C/c2cccnc2)sc(N)c1C#N	none
O=C(Nc1ccc2c(c1)OCO2)Nc1ccc(Cl)cc1Cl	dFosB act-1 29 | dFosB act-2 inactive
CC(NC(=O)C1CCN(C(=O)Nc2ccccc2)CC1)c1ccccc1 (configuration not stated)	none
COc1ccc(C(=O)NCc2cn3c(C)csc3n2)cc1OC	none
N#Cc1c(SCC(=O)Nc2ccccc2)nsc1SCC(=O)Nc1ccccc1	dFosB act-1 24.7 | dFosB act-2 inactive
CCCn1c(N)c(C(=O)CSc2nc(C)cs2)c(=O)[nH]c1=O	none
O=C(Cc1ccccc1F)Nc1nc(-c2cccnc2)cs1	dFosB act-1 39 | dFosB act-2 inactive
CC(=O)Nc1ccc(NC(=O)c2ccc(COc3ccccc3Br)o2)cc1	dFosB act-1 69 | dFosB act-2 inactive
COC(=O)CSc1nc2nc(C)c(Br)cc2[nH]1	none
Cn1c(=O)c2sccc2n2c(CCCC(=O)NCc3ccc4c(c3)OCO4)nnc12	none
CC(C)CC1NC(=O)c2cccnc2-n2c1nc1ccccc1c2=O (configuration not stated)	none (no result: CDK5 inh, SR-BI DiI-HDL act, SR-BI DiI inh, dFosB act-1)
Fc1ccc(Nc2nc(Oc3ccc4c(c3)OCO4)nc(N3CCOCC3)n2)c(F)c1	dFosB act-1 61 | dFosB act-2 inactive
Nc1nc(CSC(=S)N2CCN(c3ccccc3)CC2)nc(Nc2ccc(F)cc2)n1	dFosB act-1 47 | dFosB act-2 inactive
O=C(N/N=C/c1ccc(Cl)c([N+](=O)[O-])c1)c1cc(-c2ccc3c4c(cccc24)CC3)n[nH]1	dFosB act-1 38 | dFosB act-2 inactive
COc1ccccc1-c1oc2ccccc2c1C#CC1(O)CCCCC1	none
O=C(OCC(=O)N1CCc2ccccc2C1)c1ccc(O)cc1	none
O=C(Nc1ccc(Cl)cc1)c1ccc(OC2CSC2)cc1	dFosB act-1 21 | dFosB act-2 inactive
C=CCNc1nc2c(c(=O)[nH]c(=O)n2C)n1CCOc1ccccc1	none
COc1cc2ccccc2cc1C(=O)N(CCN(C)C)c1nc2c(C)cccc2s1	dFosB act-1 29 | dFosB act-2 inactive
COc1cccc(C2CC(c3ccc(Br)cc3)=NN2C(=O)c2ccncc2)c1OC (configuration not stated)	none
CN1CCN(C(=O)CCN2C(=O)/C(=C/c3ccc(F)cc3)SC2=S)CC1	none
COc1ccc(-n2nc(C(=O)NCC(=O)Nc3cccc(Cl)c3)c3ccccc3c2=O)cc1	dFosB act-1 39 | dFosB act-2 inactive
COC(=O)c1cc(S(=O)(=O)N(C)c2ccc(C)c(C)c2)c[nH]1	none
O=C(/C=C/c1ccc(Cl)cc1Cl)c1nc2ccccc2[nH]1	dFosB act-1 39.8 | dFosB act-2 inactive
CC(=O)Nc1ccc(NC(=O)CSc2nc(N)c(NC(=O)c3ccccc3F)c(=O)[nH]2)cc1	dFosB act-1 16.9 | dFosB act-2 inactive
Cc1ccc(-c2cc(C(F)F)nc3sc4c(=O)[nH]cnc4c23)cc1	dFosB act-1 32.9 | dFosB act-2 inactive
Cc1cccc(NC(=O)/C(C#N)=C/c2cn(CC(=O)NCc3ccco3)c3ccccc23)c1C	dFosB act-1 37.3 | dFosB act-2 inactive
CCOC(=O)N1CCc2c(sc3nc(SC(C)C)n(N)c(=O)c23)C1	none
O=C(COC(=O)c1ccc(F)cc1F)Nc1cc(S(=O)(=O)N2CCOCC2)ccc1Cl	none
O=C(NCc1nc(-c2ccc(C(F)(F)F)cc2)no1)Nc1ccc(OC(F)(F)F)cc1	dFosB act-1 24 (no result: PKA-R2B activ, PKA-R1A activ) | dFosB act-2 inactive
Cc1c(C(=O)OCC(=O)N2CC(=O)Nc3ccccc32)oc2ccc(Br)cc12	dFosB act-1 70.0 | dFosB act-2 inactive
COc1ccc(C(=O)N/N=C(/C)c2cccc(NC(=O)c3ccncc3)c2)cc1OC	none
COc1ccc(S(=O)(=O)NC(CC(C)C)C(=O)NC(C)c2cccs2)cc1 (configuration not stated)	none
CCN(CC)c1ccc(/C=N/NC(=O)c2cccc(S(=O)(=O)Nc3ccccc3OC)c2)cc1	none
Cc1ccc(NC(=O)c2c(C(=O)Nc3ccccc3)sc3nc(C)cc(=O)n23)cc1	dFosB act-1 32 | dFosB act-2 inactive
CC(C)C[C@H]1CNC(=S)N1CC1CCCN1C[C@H](Cc1ccccc1)N1C[C@H](Cc2ccc(O)cc2)N(CC2CCCCC2)C1=S (some centres not stated)	dFosB act-1 59.2 | dFosB act-2 inactive
O=C(Nc1ccccc1)Nc1snnc1C(=O)Nc1cccc(O)c1	dFosB act-1 57 | dFosB act-2 inactive
N#C/C(=C\c1cn(Cc2cccc(F)c2)c2ccccc12)C(=O)NCc1ccco1	dFosB act-1 37.2 | dFosB act-2 inactive
O=C(Nc1ccc(Br)cc1)c1cccc(N2C(=O)C3C4CCC(C4)C3C2=O)c1 (configuration not stated)	dFosB act-1 20 | dFosB act-2 inactive
CCOc1ccc(NC(=O)CN(C)C(=O)CCNC(=O)c2ccc(Br)cc2)cc1OCC	none
CN1/C(=C\C=N\O)C(C)(C)c2ccccc21	none
Cc1cccnc1NC(=O)c1ccc(COc2ccccc2)o1	none
CC(C)C[C@H]1CNC(=S)N1CC1CCCN1C[C@H](CC(C)C)N1C[C@H](Cc2ccc(O)cc2)N(CC2CCCCC2)C1=S (some centres not stated)	dFosB act-1 27.1 | dFosB act-2 inactive
Cc1sc2ncnc(SCC(=O)c3ccc(O)cc3O)c2c1C	dFosB act-1 40.3 (no result: SR-BI DiI-HDL act, SR-BI DiI inh) | dFosB act-2 inactive
O=C(COc1cc2oc(=O)c3c(c2cc1Cl)CCC3)NCc1ccccn1	none
Cc1occc1C(=O)N/N=C/c1ccc(OCc2ccccc2)cc1	dFosB act-1 30 | dFosB act-2 inactive
CCCCc1ccc(NC(=O)CSC2=NN3CCCC(=O)N=C3S2)cc1	none
O=C1C=CC(n2cc(F)c(=O)[nH]c2=O)O1 (configuration not stated)	none (no result: CDK5 inh, SR-BI DiI-HDL act, SR-BI DiI inh, dFosB act-1)
